*1 amine or outer side, *2 acyl side, *3 side chain or, on linkers, in order; H or OH if unused. Where a SMILES comes first, the peptide text is derived from it. Side-chain parts run from the residue outwards. [ ]: non-standard residue; d: D form. The star is where a group is joined. ξ: configuration not given here. Thz(5,5-Me2) = CC1(C)SCN[C@@H]1C(=O)O; NMeF = CN[C@@H](Cc1ccccc1)C(=O)O; NH(2-Me-phenyl) = Cc1ccccc1N*; ξF = NC(Cc1ccccc1)C(=O)O; Boc = CC(C)(C)OC(=O)*; CO = O=C([*:1])[*:2]
Experiments:
[1] = biological target: T1, Gastrin/cholecystokinin type B receptor (Bos taurus, UniProt P79266); test: Concentration inhibiting [3H]propionyl-CCK-8 binding to cholecystokinin type B receptor of bovine striatum.; assay type: tissue-based
T1 sequence (P79266 whole entry): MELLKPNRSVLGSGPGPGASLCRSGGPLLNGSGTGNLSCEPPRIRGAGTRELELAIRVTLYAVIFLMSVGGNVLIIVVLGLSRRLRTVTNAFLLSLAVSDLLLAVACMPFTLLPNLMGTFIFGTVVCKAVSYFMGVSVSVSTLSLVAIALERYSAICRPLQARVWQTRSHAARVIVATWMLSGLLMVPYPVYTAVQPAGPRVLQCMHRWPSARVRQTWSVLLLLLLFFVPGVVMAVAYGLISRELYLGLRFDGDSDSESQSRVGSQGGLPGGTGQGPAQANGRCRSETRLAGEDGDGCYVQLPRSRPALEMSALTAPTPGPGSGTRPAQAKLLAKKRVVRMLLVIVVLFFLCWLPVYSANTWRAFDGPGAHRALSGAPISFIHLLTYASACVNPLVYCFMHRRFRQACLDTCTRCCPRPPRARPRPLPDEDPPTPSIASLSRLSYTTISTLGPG
Procedure, shortened: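 CCK-B binding used solubilized bovine striatal membranes and [3H]propanoyl-CCK-8 displacement. Nonspecific binding was taken with 1 μM native CCK-8 and subtracted. IC50, the concentration giving 50% inhibition of total specific binding, was obtained by log-probit analysis. Actives were confirmed in duplicate experiments.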

[2] = biological target: T2, Cholecystokinin receptor type A (Rattus norvegicus, UniProt P30551); test: Concentration inhibiting [3H]propionyl-CCK-8 binding to cholecystokinin type A receptor of rat pancreatic membranes.
T2 sequence (P30551 whole entry): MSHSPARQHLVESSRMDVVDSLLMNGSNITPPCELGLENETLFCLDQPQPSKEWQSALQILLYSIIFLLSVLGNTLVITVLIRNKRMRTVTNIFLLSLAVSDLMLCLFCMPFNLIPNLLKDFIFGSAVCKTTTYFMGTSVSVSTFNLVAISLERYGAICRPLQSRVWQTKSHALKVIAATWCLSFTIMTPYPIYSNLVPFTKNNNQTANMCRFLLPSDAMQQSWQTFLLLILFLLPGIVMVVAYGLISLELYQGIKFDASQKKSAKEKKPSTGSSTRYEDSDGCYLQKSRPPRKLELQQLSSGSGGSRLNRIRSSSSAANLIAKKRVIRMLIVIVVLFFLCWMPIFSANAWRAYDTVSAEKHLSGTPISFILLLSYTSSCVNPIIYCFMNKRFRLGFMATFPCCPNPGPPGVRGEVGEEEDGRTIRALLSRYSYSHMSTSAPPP
Procedure, shortened: (§1)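 Solubilized membranes from fresh pancreas of fasted rats (CCK-A). Competition against [3H]propanoyl-CCK-8. Nonspecific binding defined with 1 μM native CCK-8 and subtracted. IC50 is the concentration inhibiting 50% of total specific binding, from log-probit analysis. Actives confirmed in duplicate experiments.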

Rattus norvegicus [3] = test: Dose required to inhibit the food intake by 50% in rats at a dose of 320 ug/kg ip; assay type: functional
Procedure, shortened: (§2)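 Male Sprague–Dawley rats (200–250 g), meal-fed. "1-2-1": trained 4–5 days on two 1-h meals 2 h apart; ip dosing 15 min before first meal, n=5–6. "Overnight fasted": n=5–7, ip vehicle or drug, food offered 1 h. Intake as % of saline control over first hour; t-test vs control; ED50 by log-probit.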

Rattus norvegicus [4] = test: Suppression of food intake in rats when administered intraperitoneally; assay type: functional; procedure, shortened: as §2
[5] = biological target: T2, Cholecystokinin receptor type A; test: Inhibitory activity against cholecystokinin type A receptor from rat pancreas binding assay; procedure, shortened: as §1
Rattus norvegicus [6] = test: Dose required to inhibit the food intake by 50% in rats after intraperitoneal administration; assay type: functional; conditions: ip; procedure, shortened: as §2

Row | SMILES | IC50 [1] [nM] | IC50 [2] [nM] | ED50 (Rattus norvegicus [3]) [mg/kg] | IC50 [5] [nM] | further results
1 | CSCC[C@H](NC(=O)[C@H](Cc1ccc(OS(=O)(=O)O)cc1)NC(C)=O)C(=O)NCC(=O)N[C@@H](Cc1c[nH]c2ccccc12)C(=O)N[C@@H](CCSC)C(=O)N1CSC(C)(C)[C@@H]1C(=O)N[C@@H](Cc1ccccc1)C(N)=O [listing 1 of 2 here] | 6160 | 314 | – | – | –
2 | CSCC[C@H](NC(=O)[C@H](Cc1ccc(OS(=O)(=O)O)cc1)NC(C)=O)C(=O)NCC(=O)N[C@@H](Cc1c[nH]c2ccccc12)C(=O)N[C@@H](CCSC)C(=O)N1CSC(C)(C)[C@@H]1C(=O)N[C@@H](Cc1ccccc1)C(N)=O [listing 2 of 2 here] | – | – | > 0.32 | – | Control (Rattus norvegicus [4]): 66%
3 | CSCC[C@H](NC(=O)[C@H](Cc1ccc(OS(=O)(=O)O)cc1)NC(C)=O)C(=O)NCC(=O)N[C@@H](Cc1c[nH]c2ccccc12)C(=O)N[C@@H](CCSC)C(=O)N1CSC(C)(C)[C@H]1C(=O)N[C@@H](Cc1ccccc1)C(N)=O [listing 1 of 2 here] | 2310 | 0.05 | – | – | –
4 | CSCC[C@H](NC(=O)[C@H](Cc1ccc(OS(=O)(=O)O)cc1)NC(C)=O)C(=O)NCC(=O)N[C@@H](Cc1c[nH]c2ccccc12)C(=O)N[C@@H](CCSC)C(=O)N1CSC(C)(C)[C@H]1C(=O)N[C@@H](Cc1ccccc1)C(N)=O [listing 2 of 2 here] | – | – | 0.0044 | – | –
5 | Cc1ccccc1NC(=O)NCCCC[C@H](NC(=O)[C@H](Cc1c[nH]c2ccccc12)NC(=O)OC(C)(C)C)C(=O)N[C@@H](CC(=O)O)C(=O)N(C)[C@@H](Cc1ccccc1)C(N)=O (Boc-WK([CO-NH(2-Me-phenyl)])D[NMeF]-NH2) | – | – | – | 0.05 | –
6 | Cc1ccccc1NC(=O)NCCCC[C@H](NC(=O)[C@H](Cc1c[nH]c2ccccc12)NC(=O)OC(C)(C)C)C(=O)N1CSC(C)(C)[C@H]1C(=O)NC(Cc1ccccc1)C(N)=O (stereo not given in full) (Boc-WK([CO-NH(2-Me-phenyl)])[Thz(5,5-Me2)][ξF]-NH2) | – | – | – | 59 | ED50 (Rattus norvegicus [6]): 0.085 mg/kg
